Here are results for 14 compounds from ChEMBL document CHEMBL3994646, “Structure-based design and SAR development of 5,6-dihydroimidazolo[1,5-f]pteridine derivatives as novel Polo-like kinase-1 inhibitors” (Bioorg Med Chem Lett, 2017).

Molecules are shown by their SMILES.

In data set [1] the test system is HT-29. In words: Antiproliferative activity against human HT-29 cells after 72 hrs by CellTiter-Glo assay. Conditions: HT-29, 72 h; call rule not given here.
A further data set addresses T1, Cytochrome P450 2C8 (Homo sapiens, UniProt P10632).
T1 sequence (P10632 whole entry): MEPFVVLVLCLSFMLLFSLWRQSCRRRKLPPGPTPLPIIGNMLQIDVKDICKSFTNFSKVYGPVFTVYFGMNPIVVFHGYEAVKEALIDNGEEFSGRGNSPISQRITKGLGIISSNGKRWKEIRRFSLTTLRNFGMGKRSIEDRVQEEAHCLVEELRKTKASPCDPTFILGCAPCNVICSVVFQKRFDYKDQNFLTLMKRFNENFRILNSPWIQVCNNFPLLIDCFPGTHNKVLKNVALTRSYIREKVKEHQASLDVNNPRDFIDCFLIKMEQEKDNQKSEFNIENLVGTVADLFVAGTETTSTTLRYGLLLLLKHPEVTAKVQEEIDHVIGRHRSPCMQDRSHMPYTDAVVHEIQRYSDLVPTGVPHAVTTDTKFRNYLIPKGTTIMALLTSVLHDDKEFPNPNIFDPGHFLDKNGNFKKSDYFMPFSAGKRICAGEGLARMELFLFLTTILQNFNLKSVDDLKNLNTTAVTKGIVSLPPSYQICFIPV
The experiment in a line: Inhibition of CYP2C8 (unknown origin). Format: ADME.

Data set [2] can be described thus: Oral bioavailability in rat. It counts as ADME, organism-based. The note with it: in vivo. An outline of the steps: (§1)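 Rats dosed at about 1.0 mg/kg IV in 30% β-cyclodextrin in 0.05 M MSA, pH 3, and about 5.0 mg/kg orally in 0.5% methylcellulose. Clearance from the IV arm; oral bioavailability from comparison of the two routes.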
Data set [3] can be described thus: Clearance in rat. Format: ADME. The note with it: in vivo. In short, it runs like this:
as §1

The target of the next data set is Cytochrome P450 3A4 (Homo sapiens, UniProt P08684). The experiment in a line: Inhibition of CYP3A4 (unknown origin). It counts as ADME.
Data set [4] in a line: Inhibition of CYP450 (unknown origin). It counts as ADME. The note with it: human.
For another data set, the target named is hERG (KCNH2) (Homo sapiens, UniProt Q12809). In words: Inhibition of human ERG at 10 uM relative to control.
Data set [5] relates to HT-29. In words: Antitumor activity against human HT-29 cells xenografted in mouse assessed as tumor growth inhibition at 45 mg/kg, iv 1/time/week x 1 cycle relative to control. Format: functional. In short, it runs like this: (§2)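 Mice bearing HT-29 xenografts given 45 mg/kg IV once weekly for one cycle. Efficacy expressed as tumour T/C (%) versus control; tolerability as percent body weight loss.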

Data set [6] in a line: AUC (0 to t) in mouse at 5 mg/kg, po. Format: ADME, organism-based. The note with it: in vivo. An outline of the steps:
(§3)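 Female mice given 5 mg/kg orally. Oral exposure (Cmax, Tmax, T1/2, MRT, AUC0-t, extrapolated AUC) measured, and bioavailability taken relative to the 1 mg/kg IV arm.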

Data set [7] is described as follows: Mean residence time in mouse at 5 mg/kg, po. The note with it: in vivo. Format: ADME, organism-based. In short, it runs like this:
as §3

Data set [8] has as its system Mus musculus. In words: Toxicity in mouse xenografted with human HT-29 cells assessed as body weight loss at 45 mg/kg, iv 1/time/week x 1 cycle relative to control. It counts as organism-based. The note with it: in vivo. An outline of the steps:
as §2

The nature of data set [9]: Oral bioavailability in mouse at 5 mg/kg. It counts as ADME, organism-based. Conditions: in vivo. An outline of the steps: as §3
Data set [10] in a line: AUCextrapolated in mouse at 1 mg/kg, iv. It counts as ADME, organism-based. Conditions: in vivo. An outline of the steps:
(§4)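 Female mice dosed intravenously at 1 mg/kg. Plasma concentration–time data used to derive Cmax, T1/2, MRT, AUC0-t, extrapolated AUC, clearance and steady-state volume of distribution.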

The nature of data set [11]: Tmax in mouse at 5 mg/kg, po. Format: ADME, organism-based. The note with it: in vivo. In short, it runs like this: as §3
Data set [12] can be described thus: Clearance in mouse at 1 mg/kg, iv. Format: ADME, organism-based. The note with it: in vivo. In short, it runs like this:
as §4

A short description of data set [13]: Cmax in mouse at 5 mg/kg, po. It counts as ADME, organism-based. Also noted: dose 5 mg/kg, route oral. Conditions: in vivo. An outline of the steps:
as §3

Data set [14] can be described thus: Mean residence time in mouse at 1 mg/kg, iv. It counts as ADME, organism-based. Conditions: in vivo. In short, it runs like this: as §4
The nature of data set [15]: Volume of distribution at steady state in mouse at 1 mg/kg, iv. Conditions: in vivo, read-out: Vdss. Format: ADME, organism-based. In short, it runs like this:
as §4

The nature of data set [16]: AUCextrapolated in mouse at 5 mg/kg, po. Format: ADME, organism-based. Conditions: in vivo. In short, it runs like this: as §3
The nature of data set [17]: Half life in mouse at 1 mg/kg, iv. It counts as ADME, organism-based. Conditions: in vivo. An outline of the steps:
as §4

Data set [18] in a line: Half life in mouse at 5 mg/kg, po. Format: ADME, organism-based. The note with it: in vivo. In short, it runs like this:
as §3

A short description of data set [19]: Cmax in mouse at 1 mg/kg, iv. Format: ADME, organism-based. Also noted: dose 1 mg/kg, route intravenous. Conditions: in vivo. An outline of the steps:
as §4

Data set [20] deals with Mus musculus. In words: Bioavailability in mouse at 5 mg/kg, po. Conditions: in vivo.
Data set [21] can be described thus: AUC (0 to t) in mouse at 1 mg/kg, iv. Format: ADME, organism-based. Conditions: in vivo. An outline of the steps:
as §4

Chain of Cytochrome P450 3A4 (P08684 whole entry): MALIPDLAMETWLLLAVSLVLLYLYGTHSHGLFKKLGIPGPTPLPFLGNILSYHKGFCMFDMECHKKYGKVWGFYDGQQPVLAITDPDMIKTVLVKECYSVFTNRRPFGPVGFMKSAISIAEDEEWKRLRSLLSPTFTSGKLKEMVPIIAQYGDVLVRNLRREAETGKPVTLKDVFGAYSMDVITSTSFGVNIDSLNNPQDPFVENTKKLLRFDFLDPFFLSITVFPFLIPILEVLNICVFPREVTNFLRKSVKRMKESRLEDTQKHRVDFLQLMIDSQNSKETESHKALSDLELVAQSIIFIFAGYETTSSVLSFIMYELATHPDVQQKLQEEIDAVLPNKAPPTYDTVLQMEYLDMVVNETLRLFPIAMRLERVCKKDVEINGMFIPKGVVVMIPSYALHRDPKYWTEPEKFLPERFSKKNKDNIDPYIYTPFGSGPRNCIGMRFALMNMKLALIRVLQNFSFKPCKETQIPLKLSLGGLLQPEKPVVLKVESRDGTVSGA
Chain of hERG (KCNH2) (Q12809 whole entry): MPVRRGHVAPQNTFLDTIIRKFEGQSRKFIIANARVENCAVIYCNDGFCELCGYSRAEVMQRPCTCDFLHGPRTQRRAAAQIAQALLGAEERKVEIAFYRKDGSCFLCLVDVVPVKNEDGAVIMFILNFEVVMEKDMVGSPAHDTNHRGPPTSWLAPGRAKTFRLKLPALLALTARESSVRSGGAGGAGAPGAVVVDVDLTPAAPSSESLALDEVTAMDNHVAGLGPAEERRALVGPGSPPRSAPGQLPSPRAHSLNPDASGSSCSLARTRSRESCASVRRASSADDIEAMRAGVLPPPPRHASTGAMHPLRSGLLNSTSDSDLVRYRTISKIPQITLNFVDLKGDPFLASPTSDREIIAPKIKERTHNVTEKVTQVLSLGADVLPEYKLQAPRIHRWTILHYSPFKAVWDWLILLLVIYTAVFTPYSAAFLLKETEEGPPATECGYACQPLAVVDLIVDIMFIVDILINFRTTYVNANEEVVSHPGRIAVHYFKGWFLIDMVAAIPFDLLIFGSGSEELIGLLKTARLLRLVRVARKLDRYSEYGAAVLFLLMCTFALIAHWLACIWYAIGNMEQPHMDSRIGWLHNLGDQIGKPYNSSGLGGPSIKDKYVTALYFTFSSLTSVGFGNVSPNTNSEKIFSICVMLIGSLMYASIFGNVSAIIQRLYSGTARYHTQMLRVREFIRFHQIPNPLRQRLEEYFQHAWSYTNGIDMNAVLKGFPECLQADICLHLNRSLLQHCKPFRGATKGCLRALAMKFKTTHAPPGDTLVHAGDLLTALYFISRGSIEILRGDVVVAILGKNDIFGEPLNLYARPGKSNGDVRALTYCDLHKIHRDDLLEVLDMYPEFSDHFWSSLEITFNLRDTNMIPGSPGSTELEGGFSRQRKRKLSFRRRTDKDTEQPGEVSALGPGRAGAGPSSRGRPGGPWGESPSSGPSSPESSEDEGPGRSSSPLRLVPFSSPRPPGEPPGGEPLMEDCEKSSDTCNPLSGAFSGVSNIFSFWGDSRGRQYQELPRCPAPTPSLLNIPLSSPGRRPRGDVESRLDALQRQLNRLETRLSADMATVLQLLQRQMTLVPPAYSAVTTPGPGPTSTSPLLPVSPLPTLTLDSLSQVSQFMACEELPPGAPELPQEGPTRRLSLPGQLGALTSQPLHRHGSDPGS

In the data set with HT-29 [1], `CC[C@@H]1c2c(C(N)=O)ncn2-c2cnc(Nc3ccc(C(=O)NC4CCN(C)CC4)cc3OC)nc2N1C1CCCC1` had an EC50 of 20 nM.
Take `CC[C@@H]1c2c(C#N)ncn2-c2cnc(Nc3cc(F)c(C(=O)NC4CCN(C)CC4)cc3OC)nc2N1C1CCCC1`: the IC50 on Cytochrome P450 2C8 and against Cytochrome P450 3A4 was less than 10000 nM in each case. Besides, the bioavailability in [2] was determined as 49%. Besides, in the data set on HT-29 [1], a half-maximal effect (EC50) was put at 1 nM. The clearance in data set [3] was 28 mL/min/kg.
As for `CC[C@@H]1c2c(C#N)ncn2-c2cnc(Nc3cc(F)c(C(=O)NC4CCN(CC)CC4)cc3OC)nc2N1C(C)C`, in data set [4], the “inhibition (INH)” value is “Not Active”. For the same compound, in the data set on HT-29 [1], the concentration for a half-maximal effect (EC50) amounted to 3 nM. Besides, on hERG (KCNH2), 10 µM produced 37% inhibition.
In the data set on HT-29 [1], `CCOC(=O)c1ncn2c1[C@@H](CC)N(C1CCCC1)c1nc(Nc3ccc(C(=O)NC4CCN(C)CC4)cc3OC)ncc1-2` gave a half-maximal effective concentration (EC50) of 9 nM.
Turning to `CC[C@@H]1c2c(C#N)ncn2-c2cnc(Nc3ccc(C(=O)NC4CCN(C)CC4)cc3OC)nc2N1C1CCCC1`, the bioavailability in data set [2] came to 0%. The EC50 in the data set with HT-29 [1] was 2.7 to 3 nM. Moreover, the clearance in [3] was 76 mL/min/kg. At Cytochrome P450 3A4, the IC50 was less than 10000 nM.
For `CC[C@@H]1c2c(C#N)ncn2-c2cnc(Nc3cc(F)c(C(=O)NC4CCN(C)CC4)cc3OC)nc2N1C1CCCCC1`, the IC50 against Cytochrome P450 2C8 and at Cytochrome P450 3A4 was less than 10000 nM throughout. In the data set with HT-29 [1], this compound came in with an EC50 of 2 nM.
In the data set with HT-29 [1], `CCNC(=O)c1ncn2c1[C@@H](CC)N(C1CCCC1)c1nc(Nc3ccc(C(=O)NC4CCN(C)CC4)cc3OC)ncc1-2` registered a concentration giving a half-maximal response (EC50) of 100 nM.
For `CC[C@@H]1c2c(C#N)ncn2-c2cnc(Nc3ccc(C(=O)NC4CCN(C)CC4)cc3OC)nc2N1C(C)C`, the “inhibition (INH)” value in data set [4] is “Not Active”. In data set [2], the bioavailability was 0.5%. Besides, the EC50 with HT-29 [1] is 6 nM.
Consider `CC[C@@H]1c2c(C#N)ncn2-c2cnc(Nc3cc(F)c(C(=O)NC4CN(C)C4)cc3OC)nc2N1C(C)C`, for which the “inhibition (INH)” value in [4] is listed as “Not Active”. In the data set with HT-29 [1], this compound yielded an EC50 of 3 nM.
In the data set with HT-29 [1], `CC[C@@H]1c2c(C(=O)N(C)O)ncn2-c2cnc(Nc3ccc(C(=O)NC4CCN(C)CC4)cc3OC)nc2N1C1CCCC1` returned an EC50 of 60 nM.
On the same count and under the same terms, next, `CC[C@@H]1c2c(C(=O)O)ncn2-c2cnc(Nc3ccc(C(=O)NC4CCN(C)CC4)cc3OC)nc2N1C1CCCC1`: 400 nM.
For `CC[C@@H]1c2c(C#N)ncn2-c2cnc(Nc3cc(F)c(C(=O)N[C@H]4CC[C@H](N5CCN(CC6CC6)CC5)CC4)cc3OC)nc2N1C(C)C`, the T/C in the data set on HT-29 [5] is 54.6%. The exposure AUC(0-t) came to 3900 ng·h/mL in data set [6] and 713 ng·h/mL in [21]. The MRT in data set [7] amounted to 13 h; in data set [14], 6.5 h. Also, the “inhibition (INH)” value in [4] was “Not Active”. Further, in the data set on Mus musculus [8], the Activity turned out to be 5.5%. The bioavailability in data set [9] amounted to 101%; in data set [2] it was 100%. Also, the figures for the AUC in data set [10] and in data set [16] were 1010 ng·h/mL and 4590 ng·h/mL, respectively. For the same compound, the time to peak (Tmax) in data set [11] was determined as 4 h. Further, the clearance in data set [12] worked out at 22.7 mL/min/kg. This compound also showed an EC50 in the data set on HT-29 [1] of 22 nM. Besides, the Cmax in data set [13] was determined as 354 ng/mL; in [19] it was 258 ng/mL. In addition, the Vd in data set [15] turned out to be 8.9 L/kg. The half-life was 4.7 h in [17] and 8.5 h in data set [18]. This compound gave a F in the data set on Mus musculus [20] of 100%.
In the data set on HT-29 [1], `CC[C@@H]1c2c(CO)ncn2-c2cnc(Nc3ccc(C(=O)NC4CCN(C)CC4)cc3OC)nc2N1C1CCCC1` displayed an EC50 of 30 nM.
As to `CC[C@@H]1c2c(C#N)ncn2-c2cnc(Nc3cc(F)c(C(=O)NC4CCN(C)CC4)cc3OC)nc2N1C(C)C`, the “inhibition (INH)” value in data set [4] is “Not Active”. The bioavailability in [2] came out at 47%. For the same compound, it took 4 nM to reach a half-maximal effect in the data set with HT-29 [1] (EC50).
